Reference: ChEMBL document CHEMBL3244394, “N7-Substituted 7-aminoactinomycin D analogues. Synthesis and biological properties” (J Med Chem, 1978)
In brackets after ≈: the same amount, converted by molar mass. *1 amine or outer side, *2 acyl side, *3 side chain or, on linkers, in order; H or OH if unused. Where a SMILES comes first, the peptide text is derived from it. Bridges are numbered along the chain shown (N, C = ends). Roman numbers before positions name the chains, in order. [ ]: non-standard residue; d: D form. Actinocin(9to1) = Cc1c2oc3c(C)ccc(C(=O)[*:1])c3nc-2c(C(=O)[*:2])c(N)c1=O; NMeV = CN[C@H](C(=O)O)C(C)C; Sar = CNCC(=O)O

Key:
[1] = system: P388; test: Antitumor activity against mouse P388 cells allografted in BDF1 hybrid mouse assessed as increase of host life span at 450 ug/kg qd for 4 days; format: functional; conditions: P388, 96 h
Method in brief: (§1)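 P388 leukemia, 10⁶ cells, implanted ip in male BDF₁ mice, seven per group. Compounds given in saline once daily on four successive days starting 1 day after implantation (qd 1-4).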

[2] = Cytotoxicity against human CCRF-CEM cells; format: cell-based; conditions: read-out: ID50 (the source's name)
Method in brief: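 In vitro growth-inhibition assay on human lymphoblastic leukemia CCRF-CEM cells grown in suspension culture. The values are relative cytotoxicity.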

[3] = system: P388; test: Antitumor activity against mouse P388 cells allografted in BDF1 hybrid mouse assessed as increase of host life span at 500 ug/kg qd for 4 days; format: functional; conditions: P388, 96 h; method in brief: as §1
[4] = system: P388; test: Antitumor activity against mouse P388 cells allografted in BDF1 hybrid mouse assessed as increase of host life span at 225 ug/kg qd for 4 days; format: functional; conditions: P388, 96 h; method in brief: as §1
[5] = system: P388; test: Antitumor activity against mouse P388 cells allografted in BDF1 hybrid mouse assessed as increase of host life span at 200 ug/kg qd for 4 days; format: functional; conditions: P388, 96 h; method in brief: as §1
[6] = system: P388; test: Antitumor activity against mouse P388 cells allografted in BDF1 hybrid mouse assessed as increase of host life span at 75 ug/kg qd for 4 days; format: functional; conditions: P388, 96 h; method in brief: as §1
[7] = system: P388; test: Antitumor activity against mouse P388 cells allografted in BDF1 hybrid mouse assessed as increase of host life span at 150 ug/kg qd for 4 days; format: functional; conditions: P388, 96 h; method in brief: as §1
[8] = system: P388; test: Antitumor activity against mouse P388 cells allografted in BDF1 hybrid mouse assessed as increase of host life span at 1500 ug/kg qd for 4 days; format: functional; conditions: P388, 96 h; method in brief: as §1
[9] = system: P388; test: Antitumor activity against mouse P388 cells allografted in BDF1 hybrid mouse assessed as increase of host life span at 800 ug/kg qd for 4 days; format: functional; conditions: P388, 96 h; method in brief: as §1

SMILES | CC50 [2] [µg/mL] | also measured
Cc1c2oc3c(C)c(NCc4ccccn4)cc(C(=O)N[C@@H]4C(=O)N[C@H](C(C)C)C(=O)N5CCC[C@H]5C(=O)N(C)CC(=O)N(C)[C@@H](C(C)C)C(=O)O[C@@H]4C)c3nc-2c(C(=O)N[C@@H]2C(=O)N[C@H](C(C)C)C(=O)N3CCC[C@H]3C(=O)N(C)CC(=O)N(C)[C@@H](C(C)C)C(=O)O[C@@H]2C)c(N)c1=O | 0.26 (≈ 0.191 µM) | ILS at 0.45 mg/kg [1]: 145%
Cc1c2oc3c(C)c(NCc4ccc(C(=O)O)cc4)cc(C(=O)N[C@@H]4C(=O)N[C@H](C(C)C)C(=O)N5CCC[C@H]5C(=O)N(C)CC(=O)N(C)[C@@H](C(C)C)C(=O)O[C@@H]4C)c3nc-2c(C(=O)N[C@@H]2C(=O)N[C@H](C(C)C)C(=O)N3CCC[C@H]3C(=O)N(C)CC(=O)N(C)[C@@H](C(C)C)C(=O)O[C@@H]2C)c(N)c1=O | 0.26 (≈ 0.185 µM) | ILS at 0.5 mg/kg [3]: 123%
Cc1c2oc3c(C)c(NCc4cccc(Oc5ccccc5)c4)cc(C(=O)N[C@@H]4C(=O)N[C@H](C(C)C)C(=O)N5CCC[C@H]5C(=O)N(C)CC(=O)N(C)[C@@H](C(C)C)C(=O)O[C@@H]4C)c3nc-2c(C(=O)N[C@@H]2C(=O)N[C@H](C(C)C)C(=O)N3CCC[C@H]3C(=O)N(C)CC(=O)N(C)[C@@H](C(C)C)C(=O)O[C@@H]2C)c(N)c1=O | 0.28 (≈ 0.193 µM) | ILS at 0.225 mg/kg [4]: 130%
Cc1c2oc3c(C)c(NCc4ccc[nH]4)cc(C(=O)N[C@@H]4C(=O)N[C@H](C(C)C)C(=O)N5CCC[C@H]5C(=O)N(C)CC(=O)N(C)[C@@H](C(C)C)C(=O)O[C@@H]4C)c3nc-2c(C(=O)N[C@@H]2C(=O)N[C@H](C(C)C)C(=O)N3CCC[C@H]3C(=O)N(C)CC(=O)N(C)[C@@H](C(C)C)C(=O)O[C@@H]2C)c(N)c1=O | 0.26 (≈ 0.193 µM) | ILS at 0.2 mg/kg [5]: 90%
Cc1c2oc3c(C)ccc(C(=O)N[C@@H]4C(=O)N[C@H](C(C)C)C(=O)N5CCC[C@H]5C(=O)N(C)CC(=O)N(C)[C@@H](C(C)C)C(=O)O[C@@H]4C)c3nc-2c(C(=O)N[C@@H]2C(=O)N[C@H](C(C)C)C(=O)N3CCC[C@H]3C(=O)N(C)CC(=O)N(C)[C@@H](C(C)C)C(=O)O[C@@H]2C)c(N)c1=O [DACTINOMYCIN] (I: T[dV]P[Sar][NMeV] / II: T[dV]P[Sar][NMeV]; ester I:1-I:C, II:1-II:C; linker I:N-II:N via Actinocin(9to1)) | 0.01 (≈ 0.00797 µM) | ILS at 0.075 mg/kg [6]: 122%
Cc1c2oc3c(C)c(NCc4ccc(C(F)(F)F)cc4)cc(C(=O)N[C@@H]4C(=O)N[C@H](C(C)C)C(=O)N5CCC[C@H]5C(=O)N(C)CC(=O)N(C)[C@@H](C(C)C)C(=O)O[C@@H]4C)c3nc-2c(C(=O)N[C@@H]2C(=O)N[C@H](C(C)C)C(=O)N3CCC[C@H]3C(=O)N(C)CC(=O)N(C)[C@@H](C(C)C)C(=O)O[C@@H]2C)c(N)c1=O | 0.26 (≈ 0.182 µM) | ILS at 0.5 mg/kg [3]: 100%
Cc1c2oc3c(C)c(NCc4ccco4)cc(C(=O)N[C@@H]4C(=O)N[C@H](C(C)C)C(=O)N5CCC[C@H]5C(=O)N(C)CC(=O)N(C)[C@@H](C(C)C)C(=O)O[C@@H]4C)c3nc-2c(C(=O)N[C@@H]2C(=O)N[C@H](C(C)C)C(=O)N3CCC[C@H]3C(=O)N(C)CC(=O)N(C)[C@@H](C(C)C)C(=O)O[C@@H]2C)c(N)c1=O | 0.26 (≈ 0.193 µM) | ILS at 0.2 mg/kg [5]: 90%
Cc1c2oc3c(C)c(N)cc(C(=O)N[C@@H]4C(=O)N[C@H](C(C)C)C(=O)N5CCC[C@H]5C(=O)N(C)CC(=O)N(C)[C@@H](C(C)C)C(=O)O[C@@H]4C)c3nc-2c(C(=O)N[C@@H]2C(=O)N[C@H](C(C)C)C(=O)N3CCC[C@H]3C(=O)N(C)CC(=O)N(C)[C@@H](C(C)C)C(=O)O[C@@H]2C)c(N)c1=O | 0.085 (≈ 0.0669 µM) | ILS at 0.15 mg/kg [7]: 164%
CCCCCCCCNc1cc(C(=O)N[C@@H]2C(=O)N[C@H](C(C)C)C(=O)N3CCC[C@H]3C(=O)N(C)CC(=O)N(C)[C@@H](C(C)C)C(=O)O[C@@H]2C)c2nc3c(C(=O)N[C@@H]4C(=O)N[C@H](C(C)C)C(=O)N5CCC[C@H]5C(=O)N(C)CC(=O)N(C)[C@@H](C(C)C)C(=O)O[C@@H]4C)c(N)c(=O)c(C)c-3oc2c1C | 0.27 (≈ 0.195 µM) | ILS at 1.5 mg/kg [8]: 73%
Cc1c2oc3c(C)c(NCc4ccccc4)cc(C(=O)N[C@@H]4C(=O)N[C@H](C(C)C)C(=O)N5CCC[C@H]5C(=O)N(C)CC(=O)N(C)[C@@H](C(C)C)C(=O)O[C@@H]4C)c3nc-2c(C(=O)N[C@@H]2C(=O)N[C@H](C(C)C)C(=O)N3CCC[C@H]3C(=O)N(C)CC(=O)N(C)[C@@H](C(C)C)C(=O)O[C@@H]2C)c(N)c1=O | 0.25 (≈ 0.184 µM) | ILS at 0.8 mg/kg [9]: 108%
Cc1c2oc3c(C)c(NCc4ccc(Cl)c(Cl)c4)cc(C(=O)N[C@@H]4C(=O)N[C@H](C(C)C)C(=O)N5CCC[C@H]5C(=O)N(C)CC(=O)N(C)[C@@H](C(C)C)C(=O)O[C@@H]4C)c3nc-2c(C(=O)N[C@@H]2C(=O)N[C@H](C(C)C)C(=O)N3CCC[C@H]3C(=O)N(C)CC(=O)N(C)[C@@H](C(C)C)C(=O)O[C@@H]2C)c(N)c1=O | 0.22 (≈ 0.154 µM) | ILS at 0.5 mg/kg [3]: 192%
